S1P3 agonist: activates the human S1P3 receptor; S1P3 NFAT-BLA reporter cells, agonism, FRET ratio; relative to 1 µM S1P, basal subtracted; activation, % at 4.5 µM; 60,000 tested, 0.1% active; AID 373;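 active = activation above the screen-wide mean plus 3 SD, cut at about 4.5% in these data, passing the limit was not always enough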
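Material: Human S1P3 NFAT-BLA reporter CHO cells | Incubation: Overnight plating, 4 h compound 37 °C, 2 h substrate RT | Signal: FRET β-lactamase substrate fluorescence, excitation 405 nm, 460/535 nm emission ratio, background-subtracted | Compound: 4.5 µM final, single dose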
HTR1A agonist: 5-HT1a (human) receptor agonism. P08908. CHO 5-HT1a Ga15 NFAT-bla reporter, FRET ratio; 0% basal, 100% maximal reference agonist. activation, % at 10 µM. 65,000 tested, 0.56% active. AID 567;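 active = activation above the screen-wide mean activation plus 3 SD, cut at about 19% in these data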
HTR1E agonist: agonists of human 5-HT1E serotonin receptor. CHO 5-HT1E Ga15 NFAT-bla reporter, FRET; 0% DMSO wells, 100% control agonist wells. activation, % at 6 µM. 65,000 tested, 0.69% active;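 active = activation above a set limit, the screen-wide mean activation plus 3 SD, cut at about 8.5% in these data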
Target sequence (P28566 whole entry, looked up): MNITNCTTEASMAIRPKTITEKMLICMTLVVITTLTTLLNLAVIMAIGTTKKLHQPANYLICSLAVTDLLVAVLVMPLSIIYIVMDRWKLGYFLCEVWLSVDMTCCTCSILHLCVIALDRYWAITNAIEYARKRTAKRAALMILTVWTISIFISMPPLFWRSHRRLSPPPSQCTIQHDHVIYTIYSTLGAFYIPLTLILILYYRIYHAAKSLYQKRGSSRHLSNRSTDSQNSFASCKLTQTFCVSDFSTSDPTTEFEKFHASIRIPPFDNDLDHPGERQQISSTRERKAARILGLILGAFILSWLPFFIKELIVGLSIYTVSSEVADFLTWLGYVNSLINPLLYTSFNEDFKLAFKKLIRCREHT
S1P1 ag-PAM: activates or potentiates agonism at human S1P1 receptor. AID 449. S1P1 CRE-bla cells, forskolin, beta-lactamase FRET, potentiator mode; S1P1 agonist co-added at EC20, 2 nM; 100% = saturating reference agonist, 0% = basal. 56,000 tested, 0.57% active. activation, % at 9.5 µM. P21453;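 active = activation above a cutoff set at the mean activation of all tested compounds plus 3 SD, cut at about 54% in these data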;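 also: forskolin at 4 µM as EC80 and the EC20 agonist is SEW2871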
5HT1E antag: antagonists of human 5-HT1E serotonin receptor. P28566. CHO 5-HT1E Ga15 NFAT-bla reporter, FRET, antagonist. inhibition, % at 6 µM. 65,000 tested, 0.99% active. AID 571;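 active = inhibition above a set limit, the mean inhibition across every tested compound plus 3 SD, cut at about 29% in these data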;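 also: signal is the 460 over 535 nm emission ratio of beta-lactamase substrate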
5HT1a antag: 5-HT1a (human) receptor antagonism | CHO 5-HT1a Ga15 NFAT-bla reporter, antagonist mode | inhibition, % at 10 µM | AID 612 | 62,000 tested, 0.68% active | P08908;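 active = inhibition above the mean of all tested compounds plus 3 SD, cut at about 43% in these data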;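 also: receptor stimulated by 5-CT agonist at 100 nM near EC80; beta-lactamase reporter measured by ratiometric fluorescence of a cleavable substrate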
Hits are given with their value; – = inactive; · = no result given. Sampled rows, rich in hits. Any-hit rate of the full collection: about 2.9%.

SMILES | S1P3 agonist | HTR1A agonist | HTR1E agonist | S1P1 ag-PAM | 5HT1E antag | 5HT1a antag
Cc1ccc(Cl)cc1NC(=O)CC(O)(C(F)(F)F)C(F)(F)F | – | – | – | · | – | –
CCCCC(CC)Cn1c(N)c(C#N)c2nc3ccccc3nc21 (stereo not given) | – | 46 | 17 | – | – | –
COc1ccc(C2C(C#N)=C(N)N3C(=C2C#N)Sc2ccccc23)cc1 (stereo not given) | – | – | – | – | – | –
c1ccc(-c2noc(CN3CCN(c4ccccc4)CC3)n2)cc1 | – | – | – | – | – | –
Cc1[nH]c2ccc(Br)cc2c(=O)c1CN1CCCCC1 | – | 104 | – | – | – | –
CC(NC(=O)NC12CC3CC(CC(C3)C1)C2)C1CCCO1 (stereo not given) | – | – | – | – | – | –
Cc1nnc(SCC(=O)N2c3ccccc3Sc3ccccc32)n1N | – | – | – | – | – | –
O=C(CSc1nnc(-c2c[nH]c3ccccc23)o1)N1c2ccccc2CCc2ccccc21 | – | – | – | – | – | –
CCc1nc(SCCO)c2oc3ccccc3c2n1 | – | – | – | – | 33 | –
Fc1ccc(COc2ccc(/C=N/n3cnnc3)cc2)cc1 | – | – | – | 64 | – | –
CS(=O)(=O)Nc1ccc(S(=O)(=O)Nc2nccs2)cc1 | – | – | 10 | – | – | –
Fc1ccccc1CSc1nnnn1-c1ccc2c(c1)OCO2 | – | – | – | · | 35 | –
CCN(CC)c1ccc(NC(=O)c2cc(OC)cc(OC)c2)c(C)c1 | – | – | – | · | 42 | 52
CC(NC(=O)c1ccnc(C(C)(C)C)c1)c1ccccc1 (stereo not given) | – | – | – | – | – | –
CC1(C)Cc2c(c(N3CCOCC3)nc3snc(Br)c23)CO1 | – | – | – | – | – | ·
CN=c1sc2ccccc2n1CC(O)COCc1ccco1 (stereo not given) | – | – | 36 | – | – | ·
COc1cccc2sc(Nc3nc(-c4ccccn4)cs3)nc12 | – | – | – | 72 | 69 | 66
CCCCN(C)CCCNC(=O)CCn1nc(-c2ccccc2)ccc1=O | – | – | 22 | – | – | –
CCN(CC)C(=O)CSc1nc2ccccc2c(=O)n1CCC(=O)NCc1ccc(F)cc1 | – | – | – | – | – | –
CCOc1ccccc1C(=O)N1CCN=C1SCc1cccnc1 | – | – | – | – | – | –
O=C(NCc1ccco1)c1cnn2c(C(F)(F)F)cc(-c3cccs3)nc12 | – | – | – | – | – | –
Cc1cc(C(=O)NC(C)c2ccncc2)cs1 (stereo not given) | – | – | – | – | – | –
CC1(C)CC(=O)C(C=Nc2ccc(O)cc2)=C(O)C1 | – | – | – | – | – | –
COc1cccc(C2=NOC(C(=O)NCc3ccc(F)cc3)C2)c1 (stereo not given) | – | – | – | – | – | –
Cc1nc(C)c(C(=O)C2=C(O)C(=O)N(CCCN(C)C)C2c2ccco2)s1 (stereo not given) | – | – | – | – | – | –
SMILES | S1P3 agonist | HTR1A agonist | HTR1E agonist | S1P1 ag-PAM | 5HT1E antag | 5HT1a antag
CC(=O)Oc1ccc2c(c1)c(C(C)=O)c(C)n2C | – | – | – | – | – | –
Cc1cc(C(=O)CSc2nnc(-c3cccs3)o2)c(C)n1-c1ccccc1 | – | – | – | 100.9 | – | –
COc1ccc(N=c2scc(-c3ccc(S(=O)(=O)N4CCOCC4)cc3)n2CCCO)cc1 | – | – | – | 101 | – | –
Cc1cc(C)n(CCCNCC(O)c2ccccc2)n1 (stereo not given) | – | – | – | – | – | –
CCCn1c(C)cc(C(=O)COc2ncnc3sccc23)c1C | – | – | – | – | – | –
O=C(Nc1ncc(Br)s1)C(Cc1ccccc1)n1cccc1 (stereo not given) | – | – | – | 99 | – | –
Cc1cc(C)c2c(=O)n(-c3ccccc3)[nH]c2n1 | – | – | 13 | – | – | –
CN=Cc1sc2ccccc2c1O | – | – | – | – | – | –
CCCCCCNC(=O)c1c(N)n(/N=C/c2ccco2)c2nc3ccccc3nc12 | – | 31 | – | – | – | –
CC1(C)Cc2c(c(N3CCOCC3)nc3snc(N)c23)CO1 | – | 359 | – | – | – | ·
CN(C)CCCN1c2ccccc2Sc2ccc(C(F)(F)F)cc21 | – | – | 11.7 | – | – | ·
CN(C)S(=O)(=O)c1ccc(S(=O)(=O)N(Cc2ccco2)Cc2ccccc2Cl)cc1 | – | – | – | – | 32 | –
CCC(=O)N1CCc2cc(S(=O)(=O)N3CCN(C(=O)c4ccco4)CC3)ccc21 | · | – | – | · | – | –
O=C(CSc1ccc(Cl)cc1)OCc1nnc(-c2ccccc2)o1 | – | – | – | – | – | –
CCN(CCCc1ccccc1)CCCc1ccccc1 | – | – | 30.8 | – | – | ·
CCCCOC(=O)Nc1ccc(S(=O)(=O)Nc2nc(C)cc(C)n2)cc1 | – | – | 12 | – | – | ·
CCCCOc1ccc(C(=O)Nc2ccc(N3CCN(C)CC3)cc2)cc1 | – | – | 15.1 | – | – | –
CCN1C(=O)c2cccc3c(NS(=O)(=O)c4ccc(NC(C)=O)cc4)ccc1c23 | – | – | – | – | – | –
CS(=O)(=O)N1CCC(C(=O)Nc2ccccc2Sc2ccccc2)CC1 | – | – | – | – | – | –
CCCOCCOC(=O)C1=C(C)NC(=O)NC1c1cc(Cl)c(O)c(OC)c1 (stereo not given) | – | – | – | – | – | –
c1coc(-c2nnc3sc(-c4cccs4)nn23)c1 | – | – | – | – | – | ·
CC(=O)C1=C(C)NC(SCC(=O)c2cc(Cl)ccc2Cl)=C(C#N)C1c1ccco1 (stereo not given) | – | – | – | – | 31 | –
CCN(CC)c1ccc(NC(=O)c2cccc(OC)c2)c(C)c1 | – | – | – | – | – | –
CCC(C(=O)NC1CCCC1)N(Cc1ccco1)C(=O)Cn1nnc(-c2ccc(C)cc2)n1 (stereo not given) | – | – | 9.0 | – | – | –
CCN(C#N)c1nc(N(C)C)nc(N(C)C)n1 | – | – | – | · | – | –
Clc1ccc(OCc2nc(-c3ccncc3)no2)c(Br)c1 | – | – | – | 72 | – | –
Cc1ccc(C)c(N2CCN(C(=O)CN(C)S(=O)(=O)c3cnc[nH]3)CC2)c1 | – | – | – | – | – | –
CCOC(=O)CN1C(=O)C(C)(C)Oc2ccc(C(=O)Nc3ccccc3OC)cc21 | – | – | – | 90 | – | –
COc1ccccc1N1CCN(CC(O)COc2ccc3c(C)cc(=O)oc3c2)CC1 (stereo not given) | · | – | – | · | – | 88

Compound activity (PubChem)
